Data from ChEMBL document CHEMBL3580633, “Benzoxaborole antimalarial agents. Part 4. Discovery of potent 6-(2-(alkoxycarbonyl)pyrazinyl-5-oxy)-1,3-dihydro-1-hydroxy-2,1-benzoxaboroles” (J Med Chem, 2015).

Experiments:
[1] = test system: Plasmodium berghei; test: Antiplasmodial activity against Plasmodium berghei infected in Swiss Webster mouse assessed as mouse survival at 100 mg/kg, po dosed once daily for 4 consecutive days beginning 1 hr after initial infection and measured on day 20 post infection by Giemsa staining method; assay type: functional
Outline: (§1)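 Female Swiss Webster mice (about 20 g) infected ip with 6 × 10^6 P. berghei-infected erythrocytes. Oral gavage once daily for 4 days, starting 1 h after infection. Vehicle PEG300/propylene glycol/water (55/25/20 by weight). Giemsa-smear parasitemia counted daily from day 4. Mice euthanised above 50% parasitemia. Survival followed to day 21, 5 mice per dose, chloroquine 30 mg/kg as reference.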

[2] = test system: Plasmodium berghei; test: Antiplasmodial activity against Plasmodium berghei infected in Swiss Webster mouse assessed as mouse survival at 3 mg/kg, po dosed once daily for 4 consecutive days beginning 1 hr after initial infection and measured on day 10 post infection by Giemsa staining method; assay type: functional; outline: as §1
[3] = test system: Plasmodium berghei; test: Antiplasmodial activity against Plasmodium berghei infected in Swiss Webster mouse assessed as mouse survival at 3 mg/kg, po dosed once daily for 4 consecutive days beginning 1 hr after initial infection and measured on day 12 post infection by Giemsa staining method; assay type: functional; outline: as §1
[4] = Stability in mouse liver microsomes assessed as compound remaining at 1 uM incubated for 1 hr in presence of NADPH by LC/MS/MS method; assay type: ADME
Outline: (§2)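 Compound at 1 μM final (from a 1 mg/mL DMSO stock) was incubated with mouse or human liver microsomes (0.5 mg/mL protein) in 100 mM potassium phosphate, pH 7.4, at 37 °C with shaking, with or without 1 mM NADPH. Samples were taken over 0–120 min and tested in duplicate. Reactions were quenched with cold acetonitrile plus internal standard and analyzed by LC/MS/MS.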

[5] = test system: Liver microsome; test: Stability in human liver microsomes assessed as compound remaining at 1 uM incubated for 1 hr in presence of NADPH by LC/MS/MS method; assay type: ADME; outline: as §2
[6] = Terminal half life in CD1 mouse at 5 mg/kg, po by HPLC coupled to tandem mass spectrometry; assay type: ADME, organism-based; conditions: in vivo, read-out: beta t1/2 (converted)
Outline: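 Adult female CD-1 mice were given oral gavage at 5 mg/kg in a formulated solution, either PEG 400/dimethylacetamide/water (45/10/45, pH 5.8) or PEG 300/propylene glycol/water (55/25/20, pH 5.9). Blood samples were analysed for drug by HPLC-tandem MS, and the terminal half-life was derived.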

[7] = test system: Mus musculus; test: Cmax in CD1 mouse assessed as 5-(1-hydroxy-1,3-dihydrobenzo[c][1,2]oxaborol-6-yloxy)pyrazine-2-carboxylic acid level at 5 mg/kg, po by HPLC coupled to tandem mass spectrometry; assay type: ADME, organism-based; design: dose 5 mg/kg, route oral; conditions: in vivo
Outline: (§3)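 The parent ester was given to adult female CD-1 mice at 5 mg/kg, iv or by oral gavage, in PEG 400/dimethylacetamide/water (45/10/45, pH 5.8). Blood was sampled, and the acid formed from the ester in vivo was quantified by HPLC-tandem MS to derive its PK parameters.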

[8] = test system: Mus musculus; test: AUC (0 to infinity) in CD1 mouse assessed as 5-(1-hydroxy-1,3-dihydrobenzo[c][1,2]oxaborol-6-yloxy)pyrazine-2-carboxylic acid level at 5 mg/kg, iv by HPLC coupled to tandem mass spectrometry; assay type: ADME, organism-based; design: dose 5 mg/kg, route intravenous, time infinity; conditions: in vivo; outline: as §3
[9] = test system: Mus musculus; test: Terminal half life in CD1 mouse assessed as 5-(1-hydroxy-1,3-dihydrobenzo[c][1,2]oxaborol-6-yloxy)pyrazine-2-carboxylic acid level at 5 mg/kg, iv by HPLC coupled to tandem mass spectrometry; assay type: ADME, organism-based; conditions: in vivo; outline: as §3
[10] = test system: Plasmodium berghei; test: Antiplasmodial activity against Plasmodium berghei infected in Swiss Webster mouse assessed as mouse survival at 100 mg/kg, po dosed once daily for 4 consecutive days beginning 1 hr after initial infection and measured on day 14 post infection by Giemsa staining method; assay type: functional; outline: as §1
[11] = test system: Plasmodium berghei; test: Antiplasmodial activity against Plasmodium berghei infected in Swiss Webster mouse assessed as mouse survival at 100 mg/kg, po dosed once daily for 4 consecutive days beginning 1 hr after initial infection and measured on day 15 post infection by Giemsa staining method; assay type: functional; outline: as §1
[12] = test system: Plasmodium berghei; test: Antiplasmodial activity against Plasmodium berghei infected in Swiss Webster mouse assessed as mouse survival at 100 mg/kg, po dosed once daily for 4 consecutive days beginning 1 hr after initial infection and measured on day 16 to 19 post infection by Giemsa staining method; assay type: functional; outline: as §1
[13] = test system: Plasmodium berghei; test: Antiplasmodial activity against Plasmodium berghei infected in Swiss Webster mouse assessed as mouse survival at 3 mg/kg, po dosed once daily for 4 consecutive days beginning 1 hr after initial infection and measured on day 9 post infection by Giemsa staining method
[14] = Cmax in CD1 mouse at 30 mg/kg, po by HPLC coupled to tandem mass spectrometry; assay type: ADME, organism-based; design: dose 30 mg/kg, route oral; conditions: in vivo
Outline: (§4)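 Adult female CD-1 mice were dosed 10 mg/kg by iv injection or 30 mg/kg by oral gavage, with the compound in 100% saline. Blood samples were collected and drug content was measured by HPLC-tandem MS.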

[15] = AUC (0 to 2 hrs) in CD1 mouse at 30 mg/kg, po by HPLC coupled to tandem mass spectrometry; assay type: ADME, organism-based; design: dose 30 mg/kg, time < 2 hr, route oral; conditions: in vivo; outline: as §4
[16] = Terminal half life in CD1 mouse at 30 mg/kg, po by HPLC coupled to tandem mass spectrometry; assay type: ADME, organism-based; conditions: in vivo, read-out: beta t1/2 (converted); outline: as §4
[17] = Clearance in CD1 mouse at 10 mg/kg, iv by HPLC coupled to tandem mass spectrometry; assay type: ADME, organism-based; conditions: in vivo; outline: as §4
[18] = Volume of distribution at steady state in CD1 mouse at 10 mg/kg, iv by HPLC coupled to tandem mass spectrometry; assay type: ADME, organism-based; conditions: in vivo, read-out: Vdss; outline: as §4
[19] = Terminal half life in CD1 mouse at 10 mg/kg, iv by HPLC coupled to tandem mass spectrometry; assay type: ADME, organism-based; conditions: in vivo, read-out: beta t1/2 (converted); outline: as §4
[20] = test system: Plasmodium berghei; test: Antiplasmodial activity against Plasmodium berghei infected in Swiss Webster mouse assessed as mouse survival at 200 mg/kg, po dosed once daily for 4 consecutive days beginning 1 hr after initial infection and measured on day 4 post infection by Giemsa staining method; assay type: functional; outline: as §1
[21] = test system: Plasmodium berghei; test: Antiplasmodial activity against Plasmodium berghei infected in Swiss Webster mouse assessed as mouse survival at 200 mg/kg, po dosed once daily for 4 consecutive days beginning 1 hr after initial infection and measured on day 5 post infection by Giemsa staining method; assay type: functional; outline: as §1
[22] = test system: Plasmodium berghei; test: Antiplasmodial activity against Plasmodium berghei infected in Swiss Webster mouse assessed as mouse survival at 200 mg/kg, po dosed once daily for 4 consecutive days beginning 1 hr after initial infection and measured on day 6 post infection by Giemsa staining method; assay type: functional; outline: as §1
[23] = test system: Plasmodium berghei; test: Antiplasmodial activity against Plasmodium berghei infected in Swiss Webster mouse assessed as mouse survival at 200 mg/kg, po dosed once daily for 4 consecutive days beginning 1 hr after initial infection and measured on day 8 post infection by Giemsa staining method; assay type: functional; outline: as §1
[24] = test system: Plasmodium berghei; test: Antiplasmodial activity against Plasmodium berghei infected in Swiss Webster mouse assessed as mouse survival at 200 mg/kg, po dosed once daily for 4 consecutive days beginning 1 hr after initial infection and measured on day 9 post infection by Giemsa staining method; assay type: functional; outline: as §1
[25] = test system: Plasmodium berghei; test: Antiplasmodial activity against Plasmodium berghei infected in Swiss Webster mouse assessed as mouse survival at 200 mg/kg, po dosed once daily for 4 consecutive days beginning 1 hr after initial infection and measured on day 10 post infection by Giemsa staining method; assay type: functional; outline: as §1
[26] = test system: Liver microsome; test: Stability in human liver microsomes assessed as compound remaining at 1 uM incubated for 1 hr in absence of NADPH by LC/MS/MS method; assay type: ADME; outline: as §2

Question: Which survival at 100 mg/kg [1] does the source give for COC(=O)c1cnc(Oc2ccc3c(c2)B(O)OC3)cn1 here?
Answer: 0%

Question: What about the survival at 3 mg/kg [2] of the same molecule?
Answer: 40%

Question: What about the survival at 3 mg/kg [3] of the same molecule?
Answer: 0%

Question: What about the Stability [4] of the same molecule?
Answer: 0%

Question: What about the Stability [5] of the same molecule?
Answer: 0%

Question: And the half-life [6]?
Answer: 60 min

Question: And the Cmax [7]?
Answer: 0.92 µg/mL

Question: And the AUC [8]?
Answer: 0.99 µg·h/mL

Question: And the “beta t1/2” value [9]?
Answer: 7.8 min

Question: What about the survival at 100 mg/kg [10] of the same molecule?
Answer: 40%

Question: And the survival at 100 mg/kg [11]?
Answer: 40%

Question: And the survival at 100 mg/kg [12]?
Answer: 20%

Question: What about the survival at 3 mg/kg [13] of the same molecule?
Answer: 40%

Question: With O=C(O)c1cnc(Oc2ccc3c(c2)B(O)OC3)cn1 as the molecule, how does the Cmax [14] read?
Answer: 19500 ng/mL

Question: What about the AUC(0-t) at 2 h [15] of the same molecule?
Answer: 8620 ng·h/mL

Question: And the half-life [16]?
Answer: 13.8 min

Question: And the clearance [17]?
Answer: 38.8 mL/min/kg

Question: And the Vd [18]?
Answer: 0.848 L/kg

Question: And the half-life [19]?
Answer: 66 min

Question: For NC(=O)c1cnc(Oc2ccc3c(c2)B(O)OC3)cn1, which survival at 200 mg/kg [20] is on record?
Answer: 100%

Question: And the survival at 200 mg/kg [21]?
Answer: 100%

Question: What about the survival at 200 mg/kg [22] of the same molecule?
Answer: 100%

Question: And the survival at 200 mg/kg [23]?
Answer: 100%

Question: What about the survival at 200 mg/kg [24] of the same molecule?
Answer: 40%

Question: What about the survival at 200 mg/kg [25] of the same molecule?
Answer: 0%

Question: What about the Stability [4] of the same molecule?
Answer: 97%

Question: And the Stability [5]?
Answer: 87%

Question: What about the Stability [26] of the same molecule?
Answer: 100%

Question: And the half-life [6]?
Answer: 126 min
